Values after ≈ are worked out from the molar mass of the structure shown. Active and inactive are the calls of the source. No cut-off for these calls is given here.
Legend:
[1] = biological target: T1, G-protein coupled bile acid receptor 1 (Homo sapiens) (UniProt Q8TDU6); assay: Agonist activity at human GPBAR1 expressed in HEK293T cells at 10 uM after 18 hrs by cAMP response element driven luciferase reporter gene assay; format: functional, cell-based
T1 sequence (whole entry): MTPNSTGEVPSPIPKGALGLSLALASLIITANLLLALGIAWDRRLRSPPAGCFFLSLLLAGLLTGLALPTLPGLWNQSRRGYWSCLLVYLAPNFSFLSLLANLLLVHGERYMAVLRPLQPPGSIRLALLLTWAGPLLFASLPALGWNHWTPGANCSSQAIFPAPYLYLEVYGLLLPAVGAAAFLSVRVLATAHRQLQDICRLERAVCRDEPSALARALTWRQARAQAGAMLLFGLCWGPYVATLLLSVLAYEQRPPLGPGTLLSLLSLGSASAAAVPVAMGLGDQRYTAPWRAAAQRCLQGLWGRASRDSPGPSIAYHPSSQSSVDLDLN

[2] = biological target: T2, Oxysterols receptor LXR-beta (Homo sapiens) (UniProt P55055); assay: Transactivation of Gal4-fused LXRbeta LBD (unknown origin) expressed in HepG2 cells at 10 uM after 18 hrs by dual-glo luciferase assay; format: cell-based
T2 sequence (whole entry): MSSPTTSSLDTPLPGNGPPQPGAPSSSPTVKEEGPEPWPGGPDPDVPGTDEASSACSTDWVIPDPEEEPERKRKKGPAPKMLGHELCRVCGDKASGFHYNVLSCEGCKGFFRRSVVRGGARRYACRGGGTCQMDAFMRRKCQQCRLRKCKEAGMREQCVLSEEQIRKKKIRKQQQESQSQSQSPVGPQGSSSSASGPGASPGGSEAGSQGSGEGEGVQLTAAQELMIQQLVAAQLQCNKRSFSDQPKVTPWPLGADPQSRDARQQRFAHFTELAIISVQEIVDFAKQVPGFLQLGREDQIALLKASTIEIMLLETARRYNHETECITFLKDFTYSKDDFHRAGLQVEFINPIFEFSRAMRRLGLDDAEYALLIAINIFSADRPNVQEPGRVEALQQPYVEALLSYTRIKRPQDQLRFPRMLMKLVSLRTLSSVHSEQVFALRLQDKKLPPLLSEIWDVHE

[3] = biological target: T3, Peroxisome proliferator-activated receptor gamma (Homo sapiens) (UniProt P37231); assay: Transactivation of Gal4-fused PPARgamma LBD (unknown origin) expressed in HepG2 cells at 10 uM after 18 hrs by dual-glo luciferase assay; format: cell-based
T3 sequence (whole entry): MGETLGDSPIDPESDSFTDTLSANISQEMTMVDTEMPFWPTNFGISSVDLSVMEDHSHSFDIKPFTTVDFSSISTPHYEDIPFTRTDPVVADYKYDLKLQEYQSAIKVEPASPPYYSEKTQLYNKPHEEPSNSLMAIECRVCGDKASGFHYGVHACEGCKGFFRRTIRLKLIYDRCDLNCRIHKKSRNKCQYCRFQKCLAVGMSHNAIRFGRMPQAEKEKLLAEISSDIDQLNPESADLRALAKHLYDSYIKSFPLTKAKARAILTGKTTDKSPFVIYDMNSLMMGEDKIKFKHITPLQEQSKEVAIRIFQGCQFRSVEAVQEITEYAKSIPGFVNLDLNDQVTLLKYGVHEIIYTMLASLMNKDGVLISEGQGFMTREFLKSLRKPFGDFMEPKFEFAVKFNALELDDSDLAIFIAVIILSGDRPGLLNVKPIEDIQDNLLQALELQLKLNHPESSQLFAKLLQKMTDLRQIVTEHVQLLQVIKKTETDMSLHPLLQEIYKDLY

[4] = biological target: T4, Oxysterols receptor LXR-alpha (Homo sapiens) (UniProt Q13133); assay: Transactivation of Gal4-fused LXRalpha LBD (unknown origin) expressed in HepG2 cells at 10 uM after 18 hrs by dual-glo luciferase assay; format: cell-based
T4 sequence (whole entry): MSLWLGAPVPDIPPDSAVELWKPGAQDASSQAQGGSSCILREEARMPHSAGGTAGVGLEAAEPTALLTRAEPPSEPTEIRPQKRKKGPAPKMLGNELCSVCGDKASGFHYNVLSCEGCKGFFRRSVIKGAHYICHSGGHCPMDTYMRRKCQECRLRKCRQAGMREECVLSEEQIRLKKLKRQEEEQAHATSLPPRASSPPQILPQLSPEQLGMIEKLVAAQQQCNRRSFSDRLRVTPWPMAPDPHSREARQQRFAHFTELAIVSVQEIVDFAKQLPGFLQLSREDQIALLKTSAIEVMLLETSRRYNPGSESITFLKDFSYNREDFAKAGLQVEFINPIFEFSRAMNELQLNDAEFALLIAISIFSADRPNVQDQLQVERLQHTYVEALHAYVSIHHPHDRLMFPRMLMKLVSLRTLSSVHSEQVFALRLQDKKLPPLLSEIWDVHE

[5] = tested on: Mus musculus; assay: Hepatoprotective activity against APAP-induced acute liver injury in C57BL/6N mouse assessed as reduction in liver necrosis at 30 mg/kg, po administered 45 mins after APAP challenge by H and E staining based microscopic method; format: functional, organism-based
Outline: (§1)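 C57Bl6 mice given a single 500 mg/kg APAP dose, with test agent at 30 mg/kg; surviving mice sacrificed 24 h later, blood and liver collected. Endpoints: serum AST/ALT, liver H&E histology, hepatic Ugt1a1/Ugt2b1/Sult1a1 mRNA, hepatic GSH, SOD activity and MDA, and plasma APAP, APAP-glucuronide and APAP-sulfate by LC–MS/MS. Mean ± SEM, 5–8 animals per group.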

[6] = tested on: Mus musculus; assay: In-vivo agonist activity at FXR in C57BL/6N N mouse assessed as upregulation of BSEP mRNA level at 10 mg/kg, ip dosed daily […] for 3 days by RT-PCR analysis; format: functional, organism-based
Outline: (§2)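 Mice dosed 10 mg/kg daily for 3 days, by gavage or i.p. Total liver RNA analysed by quantitative real-time PCR for SHP or BSEP mRNA, normalized to GAPDH mRNA; mean ± SEM of four mice per group.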

[7] = tested on: Mus musculus; assay: Hepatoprotective activity against APAP-induced acute liver injury in C57BL/6N mouse assessed as upregulation of UGT1A1 mRNA levels at 30 mg/kg, po administered 45 mins after APAP challenge; format: functional, organism-based; outline: as §1
[8] = tested on: Mus musculus; assay: Hepatoprotective activity against APAP-induced acute liver injury in C57BL/6N mouse assessed as APAP plasma concentration at 30 mg/kg, po administered 45 min after APAP challenge by LC-MS/MS analysis (reference value: 1000 nM); format: functional, organism-based; outline: as §1
[9] = tested on: Mus musculus; assay: In-vivo agonist activity at FXR in C57BL/6N N mouse assessed as upregulation of BSEP mRNA level at 10 mg/kg, po dosed daily via gavage for 3 days by RT-PCR analysis; format: functional, organism-based; outline: as §2
[10] = tested on: Mus musculus; assay: Hepatoprotective activity against APAP-induced acute liver injury in C57BL/6N mouse assessed as reduction in lipid peroxidation by measuring MDA levels at 30 mg/kg, po administered 45 mins after APAP challenge; format: functional, organism-based; outline: as §1
[11] = tested on: Mus musculus; assay: Hepatoprotective activity against APAP-induced acute liver injury in C57BL/6N mouse assessed as reduction in plasma AST levels at 30 mg/kg, po administered 45 mins after APAP challenge; format: functional, organism-based; outline: as §1
[12] = tested on: Mus musculus; assay: Hepatoprotective activity against APAP-induced acute liver injury in C57BL/6N mouse assessed as increase in SOD levels at 30 mg/kg, po administered 45 mins after APAP challenge; format: functional, organism-based; outline: as §1
[13] = tested on: Mus musculus; assay: Hepatoprotective activity against APAP-induced acute liver injury in C57BL/6N mouse assessed as increase in APAP metabolism by measuring increase in APAP-sulfate level at 30 mg/kg, po administered 45 min after APAP challenge by LC-MS/MS analysis; format: functional, organism-based; outline: as §1
[14] = tested on: Mus musculus; assay: In-vivo agonist activity at FXR in C57BL/6N N mouse assessed as upregulation of SHP mRNA level at 10 mg/kg, po dosed daily via gavage for 3 days by RT-PCR analysis; format: functional, organism-based; outline: as §2
[15] = tested on: Mus musculus; assay: Hepatoprotective activity against APAP-induced acute liver injury in C57BL/6N mouse assessed as increase in APAP metabolism by measuring increase in APAP-glucuronide level at 30 mg/kg, po administered 45 min after APAP challenge by LC-MS/MS analysis; format: functional, organism-based; outline: as §1
[16] = tested on: Mus musculus; assay: Hepatoprotective activity against APAP-induced acute liver injury in C57BL/6N mouse assessed as upregulation of SULT1A1 mRNA levels at 30 mg/kg, po administered 45 mins after APAP challenge; format: functional, organism-based; outline: as §1
[17] = tested on: Mus musculus; assay: Hepatoprotective activity against APAP-induced acute liver injury in C57BL/6N mouse assessed as increase in GSH levels at 30 mg/kg, po administered 45 mins after APAP challenge; format: functional, organism-based; outline: as §1
[18] = tested on: Mus musculus; assay: In-vivo agonist activity at FXR in C57BL/6N N mouse assessed as upregulation of SHP mRNA level at 10 mg/kg, ip dosed daily […] for 3 days by RT-PCR analysis; format: functional, organism-based; outline: as §2
[19] = tested on: Mus musculus; assay: Hepatoprotective activity against APAP-induced acute liver injury in C57BL/6N mouse assessed as reduction in plasma ALT levels at 30 mg/kg, po administered 45 mins after APAP challenge; format: functional, organism-based; outline: as §1
[20] = tested on: Mus musculus; assay: Hepatoprotective activity against APAP-induced acute liver injury in C57BL/6N mouse assessed as upregulation of UGT2B1 mRNA levels at 30 mg/kg, po administered 45 mins after APAP challenge; format: functional, organism-based; outline: as §1
[21] = Half life in rat liver microsomes at 1 uM up to 40 mins by LC-MS/MS method
[22] = Intrinsic clearance in rat liver microsomes at 1 uM up to 40 mins by LC-MS/MS method; details: read-out: CLH
[23] = Metabolic stability in rat liver microsomes assessed as compound remaining at 1 uM up to 40 mins by LC-MS/MS method relative to control
[24] = Aqueous solubility of compound in phosphate buffer at pH 7.4//MeOH after 24 hrs by LC-MS/MS method; format: physicochemical

## CC(C)c1onc(-c2c(Cl)cccc2Cl)c1COc1ccc(S(C)(=O)=O)cc1
[1]
  Activity: inactive

## CC(C)c1onc(-c2c(Cl)cccc2Cl)c1COc1ccc(COc2cccc(C(=O)O)c2)cc1
[2]
  Activity: inactive
[3]
  Activity: inactive
[1]
  Activity: inactive
[4]
  Activity: inactive

## COC(=O)c1ccc(OCc2c(-c3c(Cl)cccc3Cl)noc2C(C)C)cc1
[1]
  Activity: inactive

## CC(C)c1onc(-c2c(Cl)cccc2Cl)c1COc1ccc(-c2cccc(C(=O)O)c2)cc1
[1]
  Activity: inactive

## CC(C)c1onc(-c2c(Cl)cccc2Cl)c1COc1ccc(CO)cc1
[1]
  Activity: inactive

## CC(C)c1onc(-c2c(Cl)cccc2Cl)c1COc1cccc(C(=O)O)c1
[1]
  Activity: inactive

## CC(C)c1onc(-c2c(Cl)cccc2Cl)c1COc1ccc(C(=O)O)cc1
[1]
  Activity: inactive

## CC(C)c1onc(-c2c(Cl)cccc2Cl)c1COc1ccc(COc2ccc(C(=O)O)cc2)cc1
[5]
  Activity: Active
[2]
  Activity: inactive
[6]
  Activity: Active
[3]
  Activity: inactive
[7]
  Activity: Active
[8]
  Cp: 615 nM
[9]
  Activity: Active
[10]
  Activity: Active
[11]
  Activity: Active
[12]
  Activity: Active
[13]
  Activity: Active
[14]
  Activity: Active
[15]
  Activity: Active
[16]
  Activity: Active
[17]
  Activity: Active
[1]
  Activity: inactive
[18]
  Activity: Active
[19]
  Activity: Active
[20]
  Activity: Active
[4]
  Activity: inactive

## CC[C@H]1[C@@H](O)[C@@H]2[C@H](CC[C@]3(C)[C@@H]([C@H](C)CCC(=O)O)CC[C@@H]23)[C@@]2(C)CC[C@@H](O)C[C@@H]12 [OBETICHOLIC ACID]
[21]
  half-life at 1 µM: 21 min
[22]
  microsomal CLint at 1 µM: 109 µL/min/mg
[23]
  remaining at 40 min, 1 µM: 27%
[24]
  solubility at 24 h: > 200 µM

## CC(C)c1onc(-c2c(Cl)cccc2Cl)c1COc1ccc(C#N)cc1
[1]
  Activity: inactive

## CC(C)c1onc(-c2c(Cl)cccc2Cl)c1COc1ccc(COc2ccc(CO)cc2)cc1
[1]
  Activity: inactive

## COC(=O)c1cccc(-c2ccc(OCc3c(-c4c(Cl)cccc4Cl)noc3C(C)C)cc2)c1
[1]
  Activity: inactive

## CC(C)c1onc(-c2c(Cl)cccc2Cl)c1COc1cccc(C#N)c1
[1]
  Activity: inactive

## COC(=O)c1cccc(OCc2c(-c3c(Cl)cccc3Cl)noc2C(C)C)c1
[1]
  Activity: inactive

## CC(C)c1onc(-c2c(Cl)cccc2Cl)c1COc1ccc(/C=C/c2cccc(C(=O)O)c2)c(Cl)c1
[11]
  Activity: Active
[21]
  half-life at 1 µM: 41 min
[22]
  microsomal CLint at 1 µM: 56 µL/min/mg
[23]
  remaining at 40 min, 1 µM: 48%
[24]
  solubility at 24 h: 152 µM (≈ 82.5 µg/mL)
[19]
  Activity: Active

## COC(=O)c1cccc(OCc2ccc(OCc3c(-c4c(Cl)cccc4Cl)noc3C(C)C)cc2)c1
[1]
  Activity: inactive

## CC(C)c1onc(-c2c(Cl)cccc2Cl)c1COc1ccc(COc2cccc(CO)c2)cc1
[1]
  Activity: inactive

## CC(C)c1onc(-c2c(Cl)cccc2Cl)c1COc1ccc(COc2ccc(C#N)cc2)cc1
[1]
  Activity: inactive

## CC(C)c1onc(-c2c(Cl)cccc2Cl)c1COc1ccc(COc2cccc(C#N)c2)cc1
[1]
  Activity: inactive

## CC(C)c1onc(-c2c(Cl)cccc2Cl)c1COc1ccccc1
[1]
  Activity: inactive

## CC(C)c1onc(-c2c(Cl)cccc2Cl)c1COc1cccc(CO)c1
[1]
  Activity: inactive

## CC(C)c1onc(-c2c(Cl)cccc2Cl)c1COc1ccc(-c2cccc(CO)c2)cc1
[1]
  Activity: inactive

## COC(=O)c1ccc(OCc2ccc(OCc3c(-c4c(Cl)cccc4Cl)noc3C(C)C)cc2)cc1
[1]
  Activity: inactive
